Common to all, as to format: functional
Assay [1] has as its system Spodoptera litura. Briefly: Antifeedant activity against third-instar larval stage of Spodoptera litura in compound-treated castor leaves assessed as decrease in diet consumption at 0.5 ug/cm2 after 24 hr by no-choice leaf disk assay relative to acetone-treated control. Set-up: scale not given: the % may be the effect or the level left. A digest of the protocol: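 Larvae were reared on castor leaves at 25 ± 2 °C. In a no-choice test, compound in acetone was painted on the abaxial side of castor leaf disks and air-dried. Five freshly molted third-instar larvae, starved 4 h, were placed per Petri dish with wet cotton. There were five replicates. After 24 h, consumed leaf area was read on a leaf area meter. %AF = 100 − (treated/control)×100.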

Assay [2] relates to Earias vittella. Briefly: Antifeedant activity against third-instar larval stage of Earias vitella assessed as decrease in diet consumption at 0.5 ug/cm3 administered through artificial diet containing Abelmoschus esculentus seed powder after 24 hr relative to acetone-treated control. Set-up: scale not given: the % may be the effect or the level left. In a few lines: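 Artificial diet was modified Klein medium with bhendi (Abelmoschus esculentus) seed powder in place of alfalfa. Compound in acetone was mixed into bhendi meal 12 h before diet preparation so the solvent evaporated. One 3 g diet cube was given to five freshly molted third-instar larvae in a muslin-covered container. After 24 h the cubes were weighed. %AF = 100 − (treated/control)×100.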

The subject of assay [3] is Spodoptera litura. Briefly: Insecticidal activity against female adult Spodoptera litura in compound-treated castor leaves assessed as adult longevity time at 0.5 ug/cm2 (reference value: 10 +/- 0.63 days).
For assay [4], the system named is Spodoptera litura. The experiment in a line: Insecticidal activity against male adult Spodoptera litura in compound-treated castor leaves assessed as adult longevity time at 0.5 ug/cm2 (reference value: 9.4 +/- 0.48 days).
The subject of assay [5] is Spodoptera litura. Briefly: Insecticidal activity against adult Spodoptera litura in compound-treated castor leaves assessed as adult deformity at 0.5 ug/cm2 relative to control.
In assay [6] the test system is Spodoptera litura. Briefly: Insecticidal activity against adult Spodoptera litura in compound-treated castor leaves assessed as adult emergence at 0.5 ug/cm2 relative to control.
The test system of assay [7] is Spodoptera litura. Briefly: Insecticidal activity against pupal stage of Spodoptera litura in compound-treated castor leaves assessed as pupal mortality at 0.5 ug/cm2 relative to control.
Assay [8] relates to Spodoptera litura. The experiment in a line: Insecticidal activity against pupal stage of Spodoptera litura in compound-treated castor leaves assessed as pupal weight at 0.5 ug/cm2 (reference value: 302.4 +/- 5.9 mg).
The subject of assay [9] is Spodoptera litura. The experiment in a line: Insecticidal activity against pupal stage of Spodoptera litura in compound-treated castor leaves assessed as pupal duration time at 0.5 ug/cm2 (reference value: 9.2 +/- 0.74 days).
Assay [10] has as its system Spodoptera litura. Briefly: Insecticidal activity against third-instar larval stage of Spodoptera litura in compound-treated castor leaves assessed as larval mortality at 0.5 ug/cm2 relative to control.
Assay [11] deals with Spodoptera litura. Briefly: Insecticidal activity against third-instar larval stage of Spodoptera litura in compound-treated castor leaves assessed as total larval duration time at 0.5 ug/cm2 (reference value: 12.4 +/- 0.48 days).
Assay [12] relates to Earias vittella. Briefly: Insecticidal activity against female adult Earias vitella assessed as adult longevity time at 0.5 ug/cm3 administered through artificial diet containing Abelmoschus esculentus seed powder (reference value: 8.6 +/- 0.48 days).
Assay [13] concerns Earias vittella. The experiment in a line: Insecticidal activity against male adult Earias vitella assessed as adult longevity time at 0.5 ug/cm3 administered through artificial diet containing Abelmoschus esculentus seed powder (reference value: 8.2 +/- 0.4 days).
Assay [14] deals with Earias vittella. The experiment in a line: Insecticidal activity against adult Earias vitella assessed as adult deformity at 0.5 ug/cm3 administered through artificial diet containing Abelmoschus esculentus seed powder (reference value: 4%).
For assay [15], the system named is Earias vittella. The experiment in a line: Insecticidal activity against adult Earias vitella assessed as adult emergence at 0.5 ug/cm3 administered through artificial diet containing Abelmoschus esculentus seed powder (reference value: 88%).
For assay [16], the system named is Earias vittella. Briefly: Insecticidal activity against pupal stage of Earias vitella assessed as pupal mortality at 0.5 ug/cm3 administered through artificial diet containing Abelmoschus esculentus seed powder (reference value: 8%).
Assay [17] relates to Earias vittella. Briefly: Insecticidal activity against pupal stage of Earias vitella assessed as pupal weight at 0.5 ug/cm3 administered through artificial diet containing Abelmoschus esculentus seed powder (reference value: 88.2 +/- 4.01 mg).
For assay [18], the system named is Earias vittella. The experiment in a line: Insecticidal activity against pupal stage of Earias vitella assessed as pupal duration time at 0.5 ug/cm3 administered through artificial diet containing Abelmoschus esculentus seed powder (reference value: 6.4 +/- 0.21 days).
Assay [19] has as its system Earias vittella. Briefly: Insecticidal activity against third-instar larval stage of Earias vitella assessed as larval mortality at 0.5 ug/cm3 administered through artificial diet containing Abelmoschus esculentus seed powder (reference value: 4%).
In assay [20] the test system is Earias vittella. Briefly: Insecticidal activity against third-instar larval stage of Earias vitella assessed as total larval duration time at 0.5 ug/cm3 administered through artificial diet containing Abelmoschus esculentus seed powder (reference value: 8.2 +/- 0.48 days).

For orientation: mortality means the share of the test organisms that died.

With `C/C=C(\C)C(=O)O[C@H]1C[C@@H](OC(C)=O)[C@@]2(C(=O)OC)CO[C@H]3[C@@H](O)[C@@](C)([C@]45O[C@@]4(C)[C@@H]4C[C@H]5O[C@@H]5OC=C[C@@]54O)[C@H]4[C@]1(CO[C@]4(O)C(=O)OC)[C@@H]32` [AZADIRACHTIN A], the Activity in the assay with Spodoptera litura [1] is recorded as 79.2%; in the assay on Earias vittella [2], 79.2%; in the assay on Spodoptera litura [5] it was 28.5%; with Spodoptera litura [6], 42.8%; in the assay on Spodoptera litura [8] it was 247.2 mg; with Earias vittella [14] it was 25%. In addition, the Activity in the assay on Earias vittella [15] is on record as 37%; in the assay with Earias vittella [17], 59.2 mg. In addition, the Time turned out to be 7 days with Spodoptera litura [3]; 7.2 days in the assay on Spodoptera litura [4]; 11 days in the assay on Spodoptera litura [9]; 13.9 days in the assay with Spodoptera litura [11]; 6.8 days in the assay on Earias vittella [12]; 6.6 days in the assay with Earias vittella [13]. Also, the figures for the Time in the assay on Earias vittella [18] and in the assay on Earias vittella [20] were 8.4 days and 11 days, respectively. In addition, the mortality at 0.5 µg/cm2 was determined as 28% with Spodoptera litura [7] and 78% in the assay with Spodoptera litura [10]. In addition, the mortality is 37.5% with Earias vittella [16] and 68% in the assay on Earias vittella [19].
